Laboratory results: ChEMBL document CHEMBL3352177, “C-glycoside mimetics inhibit glioma stem cell proliferation, migration, and invasion” (J Med Chem, 2014)

Legend:
[1] = system: C6; test: Antiproliferative activity against rat C6 cells after 48 to 72 hrs by MTT assay; type: functional, cell-based
Outline: (§1)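 MTT assay read 48 and 72 h after compound addition. Cell lines grown in DMEM with 10% heat-inactivated FCS, 2 mM L-glutamine, 1 mM sodium pyruvate; GBM stem cells grown as nonadherent neurospheres. IC50 by Hill equation fit; ≥3 independent experiments, each point repeated six times.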

[2] = Antimigratory activity against human Gli4 cells on matrix containing vitronectin after 24 hrs by 2-D migration assay; type: functional, cell-based
Outline: (§2)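 Boyden chamber 2D migration toward serum over 24 h on fibronectin, vitronectin or laminin matrix. Cells in DMEM with 0.1% BSA in the upper compartment with or without compound; 10% FCS medium below. Gli4/Gli7 taken from neurosphere cultures. Migrated cells methanol-fixed, crystal violet stained, counted at ×200. Ki from Hill equation fit; ≥3 independent experiments, each point in quadruplicate.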

[3] = Antiinvasive activity against human Gli7 cells after 48 hrs by matrigel assay; type: functional, cell-based
[4] = system: SNB-75; test: Antimigratory activity against human SNB75 cells on matrix containing vitronectin after 24 hrs by 2-D migration assay; type: functional, cell-based; outline: as §2
[5] = system: SNB-75; test: Antimigratory activity against human SNB75 cells on matrix containing laminin after 24 hrs by 2-D migration assay; type: functional, cell-based; outline: as §2
[6] = system: DU-145; test: Antiproliferative activity against human DU145 cells after 48 to 72 hrs by MTT assay; type: functional, cell-based; outline: as §1
[7] = system: C6; test: Antimigratory activity against rat C6 cells on matrix containing fibronectin after 24 hrs by 2-D migration assay; type: functional, cell-based; outline: as §2
[8] = Antimigratory activity against human Gli4 cells on matrix containing laminin after 24 hrs by 2-D migration assay; type: functional, cell-based; outline: as §2
[9] = Antiproliferative activity against human Gli7 cells after 48 to 72 hrs by MTT assay; type: functional, cell-based; outline: as §1
[10] = system: SNB-75; test: Antiproliferative activity against human SNB75 cells after 48 to 72 hrs by MTT assay; type: functional, cell-based; outline: as §1
[11] = Antimigratory activity against human Gli4 cells on matrix containing fibronectin after 24 hrs by 2-D migration assay; type: functional, cell-based; outline: as §2
[12] = Antimigratory activity against human Gli7 cells on matrix containing fibronectin after 24 hrs by 2-D migration assay; type: functional, cell-based; outline: as §2
[13] = Antimigratory activity against human Gli7 cells on matrix containing laminin after 24 hrs by 2-D migration assay; type: functional, cell-based; outline: as §2
[14] = Cytotoxicity against rat cortical neurons at 100 uM by MAP2 immunofluorescence assay; conditions: cortical neurone
Outline: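 Rat E17 embryonic cortical neurons cultured 17 days, treated 48 h; then 5 μg/mL Hoechst 33342 and 10 μM propidium iodide for 30 min at 37 °C, PBS wash, 4% paraformaldehyde fixation. Fluorescence read on plate reader and by camera imaging; MAP2 immunofluorescence imaged; Triton X-100 (2%) control; mean % PI uptake from three wells per condition.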

[15] = system: MDA-MB-231; test: Antiproliferative activity against human MDA-MB-231 cells after 48 to 72 hrs by MTT assay; type: functional, cell-based; outline: as §1
[16] = Antiproliferative activity against human HuH7 cells after 48 to 72 hrs by MTT assay; type: functional, cell-based; conditions: Huh-7; outline: as §1
[17] = system: C6; test: Antimigratory activity against rat C6 cells on matrix containing vitronectin after 24 hrs by 2-D migration assay; type: functional, cell-based; outline: as §2
[18] = Antiproliferative activity against mouse B16F10 cells after 48 to 72 hrs by MTT assay; type: functional, cell-based; conditions: B16-F10; outline: as §1
[19] = Antiproliferative activity against human Caco2 cells after 48 to 72 hrs by MTT assay; type: functional, cell-based; conditions: Caco-2; outline: as §1
[20] = Cytotoxicity against rat cortical neurons at 100 uM using propidium iodide by flow cytometry; conditions: cortical neurone
[21] = system: SNB-75; test: Antimigratory activity against human SNB75 cells on matrix containing fibronectin after 24 hrs by 2-D migration assay; type: functional, cell-based; outline: as §2
[22] = Antimigratory activity against human Gli7 cells on matrix containing vitronectin after 24 hrs by 2-D migration assay; type: functional, cell-based; outline: as §2
[23] = Cytotoxicity against mouse astrocytes at 100 uM by MTT assay; type: cell-based; conditions: astrocyte
Outline: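 Primary astrocytes from day-2 newborn mouse cortex, kept 21 days (nonproliferative, GFAP-positive), exposed to compound up to 100 μM; viability by MTT assay.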

[24] = system: A-431; test: Antiproliferative activity against human A431 cells after 48 to 72 hrs by MTT assay; type: functional, cell-based; outline: as §1
[25] = system: MDA-MB-435; test: Antiproliferative activity against human MDA-MB-435 cells after 48 to 72 hrs by MTT assay; type: functional, cell-based; outline: as §1
[26] = Antiinvasive activity against human Gli4 cells after 48 hrs by matrigel assay; type: functional, cell-based
[27] = system: C6; test: Antimigratory activity against rat C6 cells on matrix containing laminin after 24 hrs by 2-D migration assay; type: functional, cell-based; outline: as §2

In the case of `CC1(C)O[C@@H]2[C@H](O1)[C@@H](Nc1cccc3ccccc13)[P@](=O)(c1ccccc1)O[C@@H]2[C@H]1COC(C)(C)O1`, the IC50 [1] is reported as 5740 nM, the Ki [2] is reported as 36 nM and the Ki [3] is reported as 46 nM. For the same molecule, the Ki [4] was 100 nM, the Ki [5] was 60 nM and the IC50 [6] was over 100000 nM. It also gave a Ki [7] of 126 nM, a Ki [8] of 22 nM and an IC50 [9] of 2330 nM. For the same molecule, the IC50 [10] was 3410 nM, the Ki [11] was 31 nM and the Ki [12] was 16 nM. The Ki [13] was 100 nM, the Activity [14] was “Toxic” and the IC50 [15] was 9810 nM. It also gave an IC50 [16] of 6870 nM, a Ki [17] of 300 nM and an IC50 [18] of over 100000 nM. For the same molecule, the IC50 [19] was over 100000 nM, the Activity [20] was “Toxic” and the Ki [21] was 124 nM. For the same molecule, the Ki [22] was 42 nM, the Activity [23] was “Toxic” and the IC50 [24] was 1340 nM. The IC50 [25] was 4690 nM, the Ki [26] was 290 nM and the Ki [27] was 77 nM.
